Measurements of several laboratories.
Lines come from different studies, so protocols differ. Converted amounts (≈) assume the structure as drawn.
Observed: microbial growth

| Compound | organism | method | strain | concentration | endpoint | result |
| --- | --- | --- | --- | --- | --- | --- |
| CC(C)CCCCCCCCCCCCCCc1cc(O)cc(O)c1 | Bacillus subtilis |  |  |  | IC50 | 10.2 µM |
| C=CCCCCCCCCC(=O)C(F)(F)P(=O)(O)O | Bacillus subtilis |  | ATCC23857 |  | MIC | 200 µg/mL |
| Cc1c(NN=C(C#N)C2=NC(=O)CS2)c(=O)n(-c2ccccc2)n1C | Bacillus subtilis | well diffusion |  | 100000 µg/mL | inhibition zone | 26 mm |
| CC(C)C(C)CCCCCCCCCCCc1cc(O)cc(O)c1 (stereo not drawn) | Bacillus subtilis |  |  |  | IC50 | 11.4 µM |
| CC1(C)S[C@@H]2[C@H](NC(=O)[C@H](N)c3ccccc3)C(=O)N2[C@H]1C(=O)O | Listeria monocytogenes | well diffusion | ATCC7644 | 60000 µg/mL | inhibition zone | 27 mm |
| O=C(CCCCC1CCCCC1)CP(=O)(O)O | Bacillus subtilis |  | ATCC23857 |  | MIC | 25 µg/mL |
| CC[C@H](C)C[C@H](C)CCCCCCCCC(=O)N[C@H]1C[C@@H](O)[C@@H](NCCN)NC(=O)[C@@H]2[C@@H](O)CCN2C(=O)[C@H]([C@H](O)CCN)NC(=O)[C@H]([C@H](O)[C@@H](O)c2ccc(O)cc2)NC(=O)[C@@H]2C[C@@H](O)CN2C(=O)[C@H]([C@@H](C)O)NC1=O | Nakaseomyces glabratus | broth dilution | MY1381 |  | MIC50 | 0.125 µg/mL (≈ 0.114 µM) |
| NC[C@H]1O[C@H](O[C@H]2[C@H](O)[C@@H](O[C@H]3O[C@H](CO)[C@@H](O)[C@H](N)[C@H]3O)[C@H](N)C[C@@H]2N)[C@H](N)C[C@@H]1O | Listeria monocytogenes |  | ATCC19115 |  | MIC | 4.7 µg/mL |
| O=C(NN=Cc1ccc(O)c(Br)c1)c1cccc(Br)c1 | Cryptococcus neoformans | broth dilution |  |  | MIC | 0.3 µg/mL |
| O=C(CCCCc1ccccc1)CP(=O)(O)O | Bacillus subtilis |  | ATCC23857 |  | MIC | > 200 µg/mL |
| CCCC[C@H]1CN(c2cccc(OC(F)(F)F)c2)C(=O)CN1Cc1cncn1Cc1ccc(Br)cc1 | Cryptococcus neoformans | broth dilution |  |  | MIC | 3 to 6 µM |
| CCCC(=O)CP(=O)(O)O | Bacillus subtilis |  | ATCC23857 |  | MIC | > 200 µg/mL |
| CCCCCCCCCCCCCCCCCCCCc1cc(O)cc(O)c1 | Bacillus subtilis |  |  |  | IC50 | > 200 µM |
| CCCCCC/C=C\CCCCCCCCCC(=O)CP(=O)(O)O | Bacillus subtilis |  | ATCC23857 |  | MIC | 25 µg/mL |
| CC(=O)C1=C(O)C(CC(C)C)NC1=O (stereo not drawn) | Proteus vulgaris |  | ATCC33420 |  | MIC | > 200 µg/mL |
